The results in this text go back to ChEMBL document CHEMBL2163200, “Synthesis, biological evaluation, and structure-activity relationships of novel substituted N-phenyl ureidobenzenesulfonate derivatives blocking cell cycle progression in S-phase and inducing DNA double-strand breaks” (J Med Chem, 2012).

pIC50: −log10 of the molar value. Activity calls are given as the source filed them. The calls are words filed in the database; no cut-off is given here.

Data set [1] has as its system Jurkat. In words: Cell cycle arrest in human Jurkat E6-1 cells assessed as accumulation at G0/G1 phase at 2.2 uM after 24 hrs by FACS flow cytometry. In kind it is functional. The essentials: (§1)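 Jurkat E6 cells cultured in RPMI 1640 with 10% FBS at 37 °C, 5% CO2. Compounds serially diluted in medium, starting 50% above the M21 IC50. 4.0 × 10^5 cells were exposed for 24 h. Cells were washed with PBS, chicken red blood cells added as internal standard, and fixed in ice-cold EtOH. After 1 h on ice in PBS with 1 μg/mL DAPI, phase distribution was read by flow cytometry. DMSO-treated cells served as control.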
(Flow cytometry measures light scatter and fluorescence of single cells or particles in a stream.)

Data set [2] deals with Jurkat. In words: Cell cycle arrest in human Jurkat E6-1 cells assessed as accumulation at S phase at 2.2 uM after 24 hrs by FACS flow cytometry. In kind it is functional. The essentials:
(§2)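 Jurkat E6 cells grown in RPMI 1640 with 10% FBS at 37 °C, 5% CO2. Compounds were serially diluted in medium starting 50% above the M21 IC50. 4.0 × 10^5 cells were exposed for 24 h, then washed and spiked with chicken red blood cells as internal standard. Cells were fixed in ice-cold ethanol, stained with 1 μg/mL DAPI on ice for 1 h, and phase distribution was read by flow cytometry. The control was 0.5% DMSO.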

The subject of data set [3] is Jurkat. In words: Cell cycle arrest in human Jurkat E6-1 cells assessed as accumulation at G2/M phase at 2.2 uM after 24 hrs by FACS flow cytometry. The format is functional. In outline: as §2
Data set [4] deals with M21. In words: Induction of DNA damage response in human M21 cells assessed as phosphorylation of H2AX into gammaH2AX at IC50 after 24 hrs by DAPI staining-based immunofluorescence assay. In kind it is functional, cell-based. The essentials:
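M21 cells (1 × 10^5) on fibronectin-coated coverslips, grown 24 h, then exposed to agent for 24 h at 37 °C; 0.5% DMSO control. Fixed with 3.7% formaldehyde and permeabilized with 0.1% saponin/3% BSA. Probed with mouse anti-H2AX pS139 antibody for 2 h at room temperature. Nuclei counterstained with DAPI; nuclear γH2AX foci viewed by epifluorescence microscopy.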

The next data set has as its system HT-1080. In words: Antitumor activity against human HT1080 cells xenografted in chicken chorioallantoic membrane assessed as inhibition of tumor growth at 30 ug per egg, iv administered on day 11 measured on day 17 by CAM assay. In kind it is functional. In outline: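 HT-1080 fibrosarcoma cells (3.5 × 105/egg) were applied onto freshly exposed CAM of fertilized chicken eggs. On day 11, drug from a DMSO stock was diluted in Cremophor EL/99% ethanol/PBS (1/1/14 v/v) and 100 μL was injected into a vein under the CAM. Groups of 10–12 eggs were kept to day 17, embryos were euthanized at 4 °C for ≥4 h, and tumor wet weight was recorded.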
Background: In xenograft studies the graft and the host belong to different species.

Data set [5] in a line: Toxicity in fertilized chicken embryo assessed as mortality rate at 30 ug per egg, iv administered on day 11 measured on day 17 by CAM assay. The format is organism-based, Gallus gallus. The following applies: in vivo, read-out: Activity. The essentials: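 Fertilized chicken eggs grafted on the CAM with HT-1080 cells (3.5 × 105/egg) received a 100 μL intravenous injection under the CAM on day 11. The drug was diluted in Cremophor EL/99% ethanol/PBS (1/1/14 v/v). Groups held 10–12 eggs and were incubated until day 17, when dead embryos and signs of toxicity were counted per group.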

A further data set has as its system HT-29. In words: Cytotoxicity against human HT-29 cells after 48 hrs by SRB assay. As to conditions: HT-29, 48 h. The format is functional, cell-based. The essentials: (§3)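 NCI sulforhodamine B protocol. Cells were grown in high-glucose DMEM with 5% FBS and seeded per well at 4 × 10^3 (HT-29), 3.5 × 10^3 (M21) or 3 × 10^3 (MCF-7), then allowed 24 h to attach. Serial dilutions from 200 μM to 780 nM final were applied in DMSO <0.5% for 48 h. Cells were fixed with cold TCA (10% final) and stained with SRB, with absorbance read at 530–568 nm. Growth inhibition was computed against day-0 plates, giving the 50% inhibitory concentration. At least two experiments in triplicate, CV <10%.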
For orientation: The SRB assay estimates cell density from bound dye.

For data set [6], the system named is M21. In words: Cytotoxicity against human M21 cells after 48 hrs by SRB assay. As to conditions: M21, 48 h. In kind it is functional, cell-based. In outline:
as §3

In another data set the test system is MCF7. In words: Cytotoxicity against human MCF7 cells after 48 hrs by SRB assay. The format is functional, cell-based. As to conditions: MCF7, 48 h. The essentials: as §3
In data set [7] the test system is Jurkat. In words: Cell cycle arrest in human Jurkat E6-1 cells assessed as accumulation at S phase at 8.3 uM after 24 hrs by FACS flow cytometry. In kind it is functional. The essentials: (§4)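 Jurkat E6 T-lymphoblasts in RPMI 1640 with 10% FBS, 37 °C, 5% CO2. […] Chicken red blood cells were added as internal standard. Cells were fixed in ice-cold EtOH and stained with 1 μg/mL DAPI on ice for 1 h before flow cytometry of phase distribution. Vehicle control was 0.5% DMSO.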

Data set [8] deals with Jurkat. In words: Cell cycle arrest in human Jurkat E6-1 cells assessed as accumulation at G2/M phase at 8.3 uM after 24 hrs by FACS flow cytometry. The format is functional. In outline: as §2
The test system of data set [9] is Jurkat. In words: Cell cycle arrest in human Jurkat E6-1 cells assessed as accumulation at G0/G1 phase at 8.3 uM after 24 hrs by FACS flow cytometry. The format is functional. In outline: as §1
In data set [10] the test system is Jurkat. In words: Cell cycle arrest in human Jurkat E6-1 cells assessed as accumulation at G0/G1 phase at 12 uM after 24 hrs by FACS flow cytometry. In kind it is functional. In outline: as §1
Data set [11] concerns Jurkat. In words: Cell cycle arrest in human Jurkat E6-1 cells assessed as accumulation at S phase at 12 uM after 24 hrs by FACS flow cytometry. The format is functional. The essentials: as §2
Data set [12] relates to Jurkat. In words: Cell cycle arrest in human Jurkat E6-1 cells assessed as accumulation at G2/M phase at 12 uM after 24 hrs by FACS flow cytometry. The format is functional. The essentials: as §1
For data set [13], the system named is Jurkat. In words: Cell cycle arrest in human Jurkat E6-1 cells assessed as accumulation at S phase at 57 uM after 24 hrs by FACS flow cytometry. The format is functional. In outline:
as §4

Data set [14] deals with Jurkat. In words: Cell cycle arrest in human Jurkat E6-1 cells assessed as accumulation at G2/M phase at 57 uM after 24 hrs by FACS flow cytometry. The format is functional. In outline: as §2
Data set [15] relates to Jurkat. In words: Cell cycle arrest in human Jurkat E6-1 cells assessed as accumulation at G0/G1 phase at 57 uM after 24 hrs by FACS flow cytometry. In kind it is functional. In outline:
as §1

For data set [16], the system named is Jurkat. In words: Cell cycle arrest in human Jurkat E6-1 cells assessed as accumulation at G0/G1 phase at 32 uM after 24 hrs by FACS flow cytometry. The format is functional. In outline:
as §1

Data set [17] relates to Jurkat. In words: Cell cycle arrest in human Jurkat E6-1 cells assessed as accumulation at S phase at 32 uM after 24 hrs by FACS flow cytometry. The format is functional. The essentials:
as §4

Data set [18] concerns Jurkat. In words: Cell cycle arrest in human Jurkat E6-1 cells assessed as accumulation at G2/M phase at 32 uM after 24 hrs by FACS flow cytometry. The format is functional. The essentials: as §2
Data set [19] relates to Jurkat. In words: Cell cycle arrest in human Jurkat E6-1 cells assessed as accumulation at G0/G1 phase at 22 uM after 24 hrs by FACS flow cytometry. In kind it is functional. The essentials:
as §1

In data set [20] the test system is Jurkat. In words: Cell cycle arrest in human Jurkat E6-1 cells assessed as accumulation at S phase at 22 uM after 24 hrs by FACS flow cytometry. The format is functional. The essentials: as §2
Data set [21] relates to Jurkat. In words: Cell cycle arrest in human Jurkat E6-1 cells assessed as accumulation at G2/M phase at 22 uM after 24 hrs by FACS flow cytometry. In kind it is functional. In outline: as §2

In the case of `CCNC(=O)Nc1ccc(S(=O)(=O)Oc2ccccc2CC)cc1`, the Activity in the data set with Jurkat [1] was determined as 11%; in the data set with Jurkat [2], 75%; in the data set with Jurkat [3], 14%. For the same molecule, in the data set on M21 [4], the outcome was Active. Also, the TGI (usually the reduction of tumour growth relative to the control group) in the data set on HT-1080 is given as 45%. In data set [5], the mortality at 6 days came to 9%. In addition, the pIC50 (as a rule, the negative decadic logarithm of the IC50, by convention in mol/L) in the data set with HT-29 is 4.92; in the data set on M21 [6] it was 5.60; in the data set with MCF7, 5.47.
As for `Cc1ccccc1OS(=O)(=O)c1ccc(NC(=O)NCCCCl)cc1`, the Activity with Jurkat [7] was 70%; with Jurkat [8], 10%; with Jurkat [9], 20%. Moreover, the outcome in the data set with M21 [4] was Active. Further, the pIC50 was 4.60 in the data set on M21 [6] and 4.57 in the data set with MCF7.
Consider `CCNC(=O)Nc1cccc(S(=O)(=O)Oc2ccccc2CC)c1`, for which the Activity was found to be 26% in the data set on Jurkat [10], 63% in the data set with Jurkat [11] and 11% with Jurkat [12]. The outcome in the data set on M21 [4] was Active. In addition, the figures for the pIC50 with HT-29 and with M21 [6] were 4.48 and 4.52, respectively.
Regarding `O=C(NCCCCl)Nc1cccc(S(=O)(=O)Oc2ccc(O)cc2)c1`, the Activity was determined as 48% in the data set on Jurkat [13], 9% with Jurkat [14] and 43% in the data set with Jurkat [15]. The pIC50 with M21 [6] is 4.31.
On to `CCNC(=O)Nc1cccc(S(=O)(=O)Oc2ccc(O)cc2)c1`, for which the Activity in the data set with Jurkat [16] is 43%; in the data set on Jurkat [17], 39%; in the data set with Jurkat [18], 18%. The results for the pIC50 in the data set with HT-29, in the data set with M21 [6] and with MCF7 were 4.12, 4.38 and 4.19, respectively.
Take `CCCc1ccccc1NS(=O)(=O)c1ccc(NC(=O)NCCCCl)cc1`: the Activity in the data set with Jurkat [19] amounted to 36%; in the data set with Jurkat [20], 41%; in the data set with Jurkat [21], 23%. The figures for the pIC50 in the data set with HT-29, with M21 [6] and with MCF7 were 4.59, 4.42 and 4.46, respectively.
